According to article PMC7429274 (ACS infectious diseases, 2020):
Primed or numbered codes have the meaning given here. Ends that are not written are not given here. FITC′ = fluorescein isothiocyanate label

How the values were obtained:
[1] = tested on: P. aeruginosa-infected wounds; assay: Ex vivo CLSM of sectioned wound tissue; assay type: in vivo, female BALB/c athymic nude mice; settings: harvested after 18 h imaging
How it was run: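 Two 6 mm full-thickness dorsal wounds per mouse, occlusive dressing, 48 h recovery. Wounds were then inoculated with 60 μL containing ~10⁷ cells of a 50:50 mix of lux-tagged and TdTomato PAO1, or mock-treated with PBS. Cy5-labelled peptide probe, 60 nmoles, was given by tail vein 24 h later. After the 18 h imaging point, mice were CO₂-euthanised. Wounds were DAPI-stained (1 μg/mL, 10 min), fixed in 4% PFA for 24 h, OCT cryosectioned and imaged by CLSM.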

[2] = tested on: human primary neutrophils infected or not with PAO1-GFP+; assay: Human primary neutrophil infection model, imaging flow cytometry; assay type: cell-based
[3] = tested on: flow cell-grown P. aeruginosa PAO1 biofilms; assay: Peptide labeling of flow-grown biofilms by CLSM; assay type: cell-based, Pseudomonas aeruginosa; settings: 24 h flow cell biofilms; for Biofilm labeling (CLSM): 2 μM peptide in PBS, 1 h, room temperature; for Labeling pattern / localization within biofilms (CLSM): 2 μM peptide, single slice at mid-height
[4] = tested on: P. aeruginosa aggregates (PAO1-mCherry) on A549 cells; assay: Epithelial cell infection model, CLSM colocalization with bacteria; assay type: cell-based, Pseudomonas aeruginosa; settings: Cy5-labeled probes, Fig. S5
[5] = tested on: P. aeruginosa-infected wounds; assay: In vivo optical imaging in mouse infected wound model; parameters: species or system female BALB/c athymic nude mice; settings: 6 h post probe injection, p<0.0035, Fig. S7
How it was run: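 Wounded mice (6 mm dorsal biopsies, 48 h recovery) had wounds inoculated with ~10⁷ cells of a 50:50 lux-tagged/TdTomato PAO1 mix or PBS. Cy5-labelled peptide probe (60 nmoles, tail vein) or PBS was injected 24 h later; groups n=4, 3, 2. Isoflurane-anaesthetised mice were imaged at 3, 6 and 18 h. Bioluminescence integration was 2 s; fluorescence excitation was 640 nm. ROI wound Cy5 was normalised to surrounding non-wound tissue.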

[6] = tested on: P. aeruginosa (strain PAO1); assay: Bacterial growth inhibition; assay type: cell-based, Pseudomonas aeruginosa; settings: Fig. S3
How it was run: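 PAO1 grown from overnight culture (diluted 1:100 in LB without NaCl) at 37°C, 5% CO₂, 200 rpm to mid-log (OD₆₀₀ 0.5), pelleted, resuspended in Mueller-Hinton broth to OD₆₀₀ 0.1 (~10⁷ CFU/mL). Serially diluted FITC-labelled peptide added in triplicate; gentamycin 10 μg/mL positive control, PBS mock. OD₆₀₀ read every 30 min for 16 h at 37°C, 5% CO₂. Background-corrected mean OD normalised to PBS wells, as percentage.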

[7] = tested on: planktonic P. aeruginosa cells (PAO1, TdTomato); assay: Probe binding to planktonic cells by flow cytometry; assay type: cell-based, Pseudomonas aeruginosa; settings: 10, 5 or 1 μM, 30 min, room temperature, Fig. S2
How it was run: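 PAO1 with constitutive TdTomato plasmid was diluted 1:100 in LB without NaCl and grown 3 h at 37°C, 200 rpm, to mid-log. Cells were pelleted, resuspended in PBS at 10⁸ CFU/mL, labelled with FITC-peptide, washed, and fixed in 4% PFA for 20 min. 10,000 events per sample, gated on FSC/SSC and excluding low-TdTomato events. FITC MFI was normalised to autofluorescence. Two biological replicates, mean ± standard deviation.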

[8] = tested on: Human A549 type II alveolar epithelial cells; assay: Epithelial cell infection model, CLSM colocalization with epithelial cells; assay type: cell-based; settings: uninfected A549 cells, Fig. S8
How it was run: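 A549 cells seeded at 20,000/well in RPMI 1640 with 10% FBS and 100 U pen/strep for 3 days to ~70% confluency, then prelabelled with 1 μM cell tracker blue for 20 min at 37°C. Washed twice in warm PBS, stained with 2 μM FITC-labelled peptide for 1 h at 37°C, washed twice, fixed in 4% paraformaldehyde for 30 min. CLSM with 60x oil objective.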

Row | Substance | Biofilm labeling (CLSM) [3] | Labeling pattern / localization within biofilms (CLSM) [3] | Labeling of planktonic P. aeruginosa cells (FITC MFI, flow cytometry) [7] | Targeting of epithelial cells in the absence of infection [8] | other results
1 | (4Iph)(f)LPNSNHIKQGL-Cy5^b [4Iphf-HN17-Cy5] | retained similar biofilm targeting properties | – | – | – | Cy5 fluorescence in sectioned wound tissue (CLSM) ([1]; infected wound): intense, multi-focal pockets; Cy5 fluorescence in sectioned wound tissue (CLSM) ([1]; uninfected wound): minimal Cy5 fluorescence; Percentage of neutrophils that were Cy5+ ([2]; each of the four populations): greater than 87%; Colocalization between Cy5 and GFP (similarity feature) ([2]; every cell, all infected neutrophils regardless of morphology): < 0.2; Percentage of neutrophils that were Cy5+ ([2]; infected neutrophils with irregular morphology): 99.8%; Percentage of neutrophils that were Cy5+ ([2]; uninfected cells with normal morphology): 87.8%; Targeting in the epithelial cell infection model (Cy5 probes) [4]: biofilm specificity in the epithelial cell infection model; Cy5 signal enhancement in infected wounds vs PBS-treated wounds [5]: reached statistical significance compared to PBS-treated wounds; Bactericidal effects against P. aeruginosa [6]: no bactericidal effects
2 | (4Iph)(f)LPNSNHIKQGL-FITC^b [4Iphf-HN17-FITC] | biofilm labeling was observed | penetrated into biofilms | to a lesser degree than LG21-FITC and LL37-FITC | did not target epithelial cells in the absence of infection | –
3 | ^aFITC-KRNQRMARYRRGT ({FITC′}-KRNQRMARYRRGT) [UBIsc-FITC, reference compound] | failed to label biofilms | – | minimal targeting of P. aeruginosa cells | – | –
4 | ^aFITC-LLGDFFRKSKEKIGKEFKRIVQRIKDFLRNLVPRTES [LL37-FITC, reference compound] | biofilm labeling was observed | localized to the periphery of biofilms | greatest targeting of planktonic cells | – | –
5 | ^aFITC-LLPIVGNLLKSLLGWKRKRFG [LG21-FITC] | biofilm labeling was observed | localized to the periphery of biofilms | greatest targeting of planktonic cells | did not target epithelial cells in the absence of infection | –
6 | ^aFITC-TGRAKRRMQYNRR [UBI29-41-FITC, reference compound] | failed to label biofilms | – | minimal targeting of P. aeruginosa cells | – | –
7 | ^aFITC-WPRRPWRR ({FITC′}-WPRRPWRR) [WR8-Pro-FITC] | complete lack of binding | – | minimal targeting of P. aeruginosa cells | – | –
8 | ^aFITC-WWKKWWKK [WK8-FITC] | biofilm labeling was observed | penetrated into biofilms | to a lesser degree than LG21-FITC and LL37-FITC | moderate targeting of these cells | –
9 | ^aFITC-WWRRWWR [WR8-FITC] | biofilm labeling was observed | penetrated into biofilms | to a lesser degree than LG21-FITC and LL37-FITC | moderate targeting of these cells | –
